Consider 37 compounds from ChEMBL document CHEMBL4038305, “Benzoxaborole Antimalarial Agents. Part 5. Lead Optimization of Novel Amide Pyrazinyloxy Benzoxaboroles and Identification of a Preclinical Candidate” (J Med Chem, 2017).

The subject of assay [1] is Plasmodium falciparum. Description: Antimalarial activity against chloroquine-sensitive Plasmodium falciparum 3D7 infected in human erythrocytes assessed as reduction in [3H]-hypoxanthine incorporation preincubated for 24 hrs followed by [3H]-hypoxanthine addition measured after 24 hrs by scintillation counting method. Format: functional, cell-based. The essentials: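 P. falciparum 3D7 cultures were exposed to the compound for 48 h, with atovaquone as the reference control. IC50 was taken from three replicates.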

Assay [2] relates to Plasmodium falciparum. Description: Antimalarial activity against chloroquine-resistant Plasmodium falciparum W2 infected in human erythrocytes after 48 hrs by YOYO-1 dye based flow cytometric analysis. It is filed as functional, cell-based. Conditions: W2, 48 h. In short, it runs like this: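 P. falciparum W2 cultures were exposed to the compound for 48 h, with artemisinin and chloroquine as reference controls. IC50 was taken from two independent replicates.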

Molecules are shown by their SMILES.

As usually defined, the IC50 is the concentration that inhibits the measured activity by half. On to `CCC[C@H](NC(=O)c1cnc(Oc2ccc3c(c2C)B(O)OC3)cn1)C(C)(C)O`, for which the half-maximal inhibitory concentration (IC50) in the assay on Plasmodium falciparum [1] is 217 nM; in the assay on Plasmodium falciparum [2], 129 nM.
The matching figures for `Cc1c(Oc2cnc(C(=O)N[C@@H](CO)CS(C)(=O)=O)cn2)ccc2c1B(O)OC2`: 472 nM and 180 nM.
For `Cc1c(Oc2cnc(C(=O)N[C@H](CO)C(C)C)cn2)ccc2c1B(O)OC2` the same measures were 1990 nM and 774 nM.
For `Cc1c(Oc2cnc(C(=O)N[C@@H](CO)Cc3ccccc3)cn2)ccc2c1B(O)OC2` the same measures were 505 nM and 115 nM.
Consider `Cc1c(Oc2cnc(C(=O)N[C@H](CO)C3CC3)cn2)ccc2c1B(O)OC2`, for which the results for the 50% inhibitory concentration (IC50) with Plasmodium falciparum [1] and with Plasmodium falciparum [2] were 1090 nM and 643 nM, respectively.
For `CCCC[C@H](CO)NC(=O)c1cnc(Oc2ccc3c(c2C)B(O)OC3)cn1` the same measures were 215 nM and 84.9 nM.
For `CCC[C@@H](CO)NC(=O)c1cnc(Oc2ccc3c(c2C)B(O)OC3)cn1` the same measures were 715 nM and 297 nM.
The matching figures for `Cc1c(Oc2cnc(C(=O)N[C@H](CO)CC(F)(F)F)cn2)ccc2c1B(O)OC2`: 31 nM and 350 nM.
Take `Cc1c(Oc2cnc(C(=O)NCC(C)O)cn2)ccc2c1B(O)OC2` (centres undefined): the IC50 in the assay on Plasmodium falciparum [1] was 1100 nM; in the assay with Plasmodium falciparum [2], 1280 nM.
The matching figures for `Cc1c(Oc2cnc(C(=O)NCC(C)(C)O)cn2)ccc2c1B(O)OC2`: 554 nM and 334 nM.
`CC[C@@H](CO)NC(=O)c1cnc(Oc2ccc3c(c2C)B(O)OC3)cn1`: the IC50 is 801 nM with Plasmodium falciparum [1] and 704 nM in the assay with Plasmodium falciparum [2].
On to `Cc1c(Oc2cnc(C(=O)N3CCNC[C@H]3CO)cn2)ccc2c1B(O)OC2`, for which the half-maximal inhibitory concentration (IC50) came to 171 nM in the assay with Plasmodium falciparum [1] and 98.2 nM in the assay with Plasmodium falciparum [2].
For `Cc1c(Oc2cnc(C(=O)NC(C)C(C)O)cn2)ccc2c1B(O)OC2` (centres undefined) the same measures were 1460 nM and 513 nM.
The matching figures for `Cc1c(Oc2cnc(C(=O)N[C@@H](C)CO)cn2)ccc2c1B(O)OC2`: 808 nM and 844 nM.
The matching figures for `COC[C@H](CO)NC(=O)c1cnc(Oc2ccc3c(c2C)B(O)OC3)cn1`: 796 nM and 455 nM.
For `Cc1c(Oc2cnc(C(=O)N[C@H]3CCC[C@@H]3O)cn2)ccc2c1B(O)OC2`, the values for the IC50 in the assay with Plasmodium falciparum [1] and in the assay with Plasmodium falciparum [2] were 537 nM and 149 nM, respectively.
On to `Cc1c(Oc2cnc(C(=O)N[C@@H](C)C(C)(C)O)cn2)ccc2c1B(O)OC2`, for which the IC50 turned out to be 327 nM with Plasmodium falciparum [1] and 202 nM in the assay with Plasmodium falciparum [2].
Turning to `Cc1c(Oc2cnc(C(=O)N[C@@H](CO)CCC(F)(F)F)cn2)ccc2c1B(O)OC2`, the 50% inhibitory concentration (IC50) in the assay with Plasmodium falciparum [1] stood at 480 nM; in the assay with Plasmodium falciparum [2], 230 nM.
With `Cc1c(Oc2cnc(C(=O)N[C@@H](CO)c3ccccc3)cn2)ccc2c1B(O)OC2`, the values for the IC50 with Plasmodium falciparum [1] and with Plasmodium falciparum [2] were 161 nM and 103 nM, respectively.
The matching figures for `Cc1c(Oc2cnc(C(=O)N[C@@H]3CCC[C@H]3O)cn2)ccc2c1B(O)OC2`: 245 nM and 133 nM.
The matching figures for `Cc1c(Oc2cnc(C(=O)N(CCO)CCO)cn2)ccc2c1B(O)OC2`: 184 nM and 328 nM.
Regarding `Cc1c(Oc2cnc(C(=O)N[C@H](CO)CCC(F)(F)F)cn2)ccc2c1B(O)OC2`, the half-maximal inhibitory concentration (IC50) came to 959 nM with Plasmodium falciparum [1] and 352 nM in the assay on Plasmodium falciparum [2].
For `CCC[C@H](CO)N(C)C(=O)c1cnc(Oc2ccc3c(c2C)B(O)OC3)cn1` the same measures were 252 nM and 48.1 nM.
The matching figures for `CC[C@@H](NC(=O)c1cnc(Oc2ccc3c(c2C)B(O)OC3)cn1)C(C)(C)O`: 222 nM and 91.8 nM.
The matching figures for `Cc1c(Oc2cnc(C(=O)N(C)CCO)cn2)ccc2c1B(O)OC2`: 437 nM and 262 nM.
Consider `Cc1c(Oc2cnc(C(=O)N[C@@H](CO)C3CC3)cn2)ccc2c1B(O)OC2`, for which the IC50 turned out to be 587 nM in the assay with Plasmodium falciparum [1] and 492 nM in the assay with Plasmodium falciparum [2].
The matching figures for `Cc1c(Oc2cnc(C(=O)N3CCC(C)(O)C3)cn2)ccc2c1B(O)OC2` (centres undefined): 314 nM and 139 nM.
The matching figures for `Cc1c(Oc2cnc(C(=O)NC3(CO)CC3)cn2)ccc2c1B(O)OC2`: 1500 nM and 2010 nM.
On to `Cc1c(Oc2cnc(C(=O)N[C@H](C)CO)cn2)ccc2c1B(O)OC2`, for which the IC50 was determined as 848 nM in the assay with Plasmodium falciparum [1] and 944 nM with Plasmodium falciparum [2].
The matching figures for `Cc1c(Oc2cnc(C(=O)N3CCNC[C@@H]3CO)cn2)ccc2c1B(O)OC2`: 151 nM and 103 nM.
The matching figures for `CC[C@H](NC(=O)c1cnc(Oc2ccc3c(c2C)B(O)OC3)cn1)C(C)(C)O`: 829 nM and 279 nM.
The matching figures for `CSC[C@H](CO)NC(=O)c1cnc(Oc2ccc3c(c2C)B(O)OC3)cn1`: 74 nM and 37 nM.
For the compound `Cc1c(Oc2cnc(C(=O)N[C@@H]3CCC[C@@H]3O)cn2)ccc2c1B(O)OC2` (relative stereo), the IC50 in the assay with Plasmodium falciparum [1] was found to be 181 nM; in the assay with Plasmodium falciparum [2], 292 nM.
For `CCC[C@@H](NC(=O)c1cnc(Oc2ccc3c(c2C)B(O)OC3)cn1)C(C)(C)O` the same measures were 553 nM and 260 nM.
For `Cc1c(Oc2cnc(C(=O)NC(C)(C)CO)cn2)ccc2c1B(O)OC2` the same measures were 425 nM and 290 nM.
For `Cc1c(Oc2cnc(C(=O)N[C@H](C)C(C)(C)O)cn2)ccc2c1B(O)OC2` the same measures were 374 nM and 265 nM.
For `COCCNC(=O)c1cnc(Oc2ccc3c(c2C)B(O)OC3)cn1`, the values for the IC50 with Plasmodium falciparum [1] and with Plasmodium falciparum [2] were 644 nM and 788 nM, respectively.
